ChEMBL document CHEMBL1154695 (J Med Chem, 2009)

Columns and labels:
Hepatitis C virus = test: Antiviral activity against HCV by viral replicon assay; format: functional, Hepacivirus hominis
[1] = Chemical stability assessed as compound epimerization in potassium phosphate buffer of pH 7; format: physicochemical
In short: (§1)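 Start concentration 0.25 mg/mL, followed over time at pH 7 in water, pH 7 phosphate (0.05 M) or pH 9 borate (0.1 M). Aliquots were drawn at intervals and HPLC measured the parent and the P1-(R) epimer VRT-394. k_obs is the sum of the forward and reverse epimerization rate constants; relative rate is taken against pH 7 water.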

Plasma [2] = test: Stability in human plasma assessed as conversion to VRT-394 at 10 uM after 1 hr; format: ADME, cell-free; conditions: 1 µM, in the assay text read “1 uM” for “10 uM”
Plasma [3] = test: Stability in human plasma relative to telaprevir; format: ADME, cell-free
In short: (§2)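 Rat, dog or human plasma was preincubated at 37 °C and spiked from DMSO stock to a final 1 or 10 μM (final DMSO 1%), in triplicate with shaking. Control was 0.1 M potassium phosphate pH 7.4. Sampling was at 0–120 min (rat, dog) or 0–180 min (human, buffer). Samples were acidified, extracted with ethyl acetate and run on chiral LC-MS/MS (MRM). Epimerization was scored by initial rate and k_H/k_D.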

Plasma [4] = test: Stability in rat plasma relative to telaprevir; format: ADME, cell-free; in short: as §2
Plasma [5] = test: Stability in dog plasma relative to telaprevir; format: ADME, cell-free, Canis lupus familiaris; in short: as §2
[6] = Stability in rat plasma assessed as compound epimerization at 10 uM; format: ADME, cell-free; in short: as §2
Plasma [7] = test: Stability in human plasma assessed as conversion to VRT-394 at 1 uM after 1 hr
[8] = Terminal half life in Sprague-Dawley rat at 10 mg/kg, po; format: ADME, organism-based; set-up: dose 10 mg/kg, route oral; conditions: in vivo, read-out: beta t1/2 (converted)
In short: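 Male Sprague-Dawley rats with cannulas received 10 mg/kg by gavage at 1 mg/mL (10 mL/kg) in a solid dispersion (HPMC-AS/SLS) taken up in 1% HPMC-AS and 10% vitamin E TPGS. Blood was drawn from 0.25 to 24 h into EDTA; plasma was acidified and assayed by LC/MS/MS. Parameters came from noncompartmental analysis.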

[9] = Stability in boric acid-potassium chloride buffer of pH 9; format: physicochemical; in short: as §1
[10] = Stability in potassium phosphate buffer of pH 7; format: physicochemical; in short: as §1
[11] = Inhibition of HCV NS3/4A protease; set-up: species or system Hepacivirus hominis

CCC[C@H](NC(=O)[C@@H]1[C@H]2CCC[C@H]2CN1C(=O)[C@@H](NC(=O)[C@@H](NC(=O)c1cnccn1)C1CCCCC1)C(C)(C)C)C(=O)C(=O)NC1CC1
IC99 (Hepatitis C virus): 3.3 µM
half-life [1]: 35 h
Activity (Plasma [2]): 35%

[2H][C@@](CCC)(NC(=O)[C@@H]1[C@H]2CCC[C@H]2CN1C(=O)[C@@H](NC(=O)[C@@H](NC(=O)c1cnccn1)C1CCCCC1)C(C)(C)C)C(=O)C(=O)NC1CC1
IC99 (Hepatitis C virus): 4 µM
Activity (Plasma [3]): Stable
Activity (Plasma [4]): Stable
Activity (Plasma [5]): Stable
half-life at 10 µM [6]: > 4 h
Activity (Plasma [7]): 10%
half-life [8]: 1.5 h
Activity [9]: Stable
Activity [10]: Stable
Ki [11]: 20 nM

CCC[C@@H](NC(=O)[C@@H]1[C@H]2CCC[C@H]2CN1C(=O)[C@@H](NC(=O)[C@@H](NC(=O)c1cnccn1)C1CCCCC1)C(C)(C)C)C(=O)C(=O)NC1CC1
Ki [11]: > 1000 nM
